Columns and labels:
[1] = Distribution coefficient measured in Octanol/buffer (0.15 M KCl); format: physicochemical
In short: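 Dual-phase titration at 25 °C: 1–2 mg sample plus 1.0 mL n-octanol in 10–15 mL water with 0.15 M KCl. Acidified to pH 2 (0.5 M HCl), then titrated with 0.5 M KOH to pH 11 under nitrogen. log P came from the pKa–pKa' shift via nonlinear regression of difference curves; log D refers to pH 7.4.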

[2] = Dissociation constant of the compound; format: physicochemical
Homo sapiens = species: Homo sapiens; experiment: Mono layer permeability of human intestinal Caco-2 cells; format: ADME, cell-based
In short: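 Caco-2 cells at passage 93–105, seeded on polycarbonate filter inserts (0.45 μm pores) and grown 22–32 days. Drug at 1–2 mM final in HBSS with 25 mM Hepes, pH 7.4, added donor side; 37 °C, low and high stirring. Receiver sampled every 4–40 min for HPLC, under sink conditions. Pc derived from Papp across stirring rates, free of the aqueous boundary layer.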

SMILES | logD [1] | pKa [2] | Pc (Homo sapiens)
CCC(=O)Nc1ccc(OCC(O)CNC(C)C)cc1 (configuration not stated) | -1.08 | 9.5 | 6.03 ×10⁻⁶ cm/s
O=C(NCCNCC(O)COc1ccc(CCOCCOCC2CC2)cc1)N1CCC(O)CC1 (configuration not stated) | -0.1 | 8.5 | 0.104 ×10⁻⁶ cm/s
CC(C)NCC(O)COc1ccc(NC=O)cc1 (configuration not stated) | -1.56 | 9.5 | 3.75 ×10⁻⁶ cm/s
C=CCc1ccccc1OCC(O)CNC(C)C (configuration not stated) [ALPRENOLOL] | 0.85 | – | 242 ×10⁻⁶ cm/s
COCCc1ccc(OCC(O)CNC(C)C)cc1 (configuration not stated) [METOPROLOL] | -0.42 | – | 91.9 ×10⁻⁶ cm/s
C=CCOc1ccccc1OCC(O)CNC(C)C (configuration not stated) [OXPRENOLOL] | 0.08 | 9.5 | 119.6 ×10⁻⁶ cm/s
CC(C)NCC(O)COc1cccc2[nH]ccc12 (configuration not stated) [PINDOLOL] | -0.55 | 9.7 | 54.7 ×10⁻⁶ cm/s
CC(=O)Nc1ccc(OCC(O)CNC(C)C)cc1 (configuration not stated) [PRACTOLOL] | -1.31 | 9.5 | 3.46 ×10⁻⁶ cm/s
